Experimental data from article PMC10975593 (ACS Omega, 2024).

Experiments:
[1] = test system: MCF-7 and A549 cancer cell lines; test: MTT assay, range over both cell lines; format: cell-based; conditions: read-out: IC50 values, range
Procedure, shortened: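 A549 in DMEM and MCF-7 in RPMI, each with 10% heat-inactivated FBS, 1% penicillin/streptomycin and 2 mmol/L glutamine at 37 °C, 5% CO2. Seeded at 2000 (A549) or 10,000 (MCF-7) cells/well and attached 24 h. Then 72 h with test compound at varying concentrations. MTT (5 mg/mL stock) added for 4 h at 37 °C, formazan dissolved in DMSO, absorbance read at 450/540 nm. Triplicates in three separate experiments.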

Fibro cell line = test: % inhibition on normal cell line; format: cell-based
NCI 60 cell line panel = test: NCI 60-cell line inhibition, range over panel; format: cell-based; conditions: Homo sapiens
MCF-7 = test: NCI 60-cell line screen; format: cell-based, human
MDA-MB-468 = test: NCI 60-cell line screen; format: cell-based, human
T-47D = test: NCI 60-cell line screen; format: cell-based, human
Procedure, shortened: (§1)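 Test compounds were submitted to the National Cancer Institute and run under NCI's standard 60-cell-line protocols. Read-outs were taken from percent-growth versus log-concentration curves.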

SF-268 = test: NCI 60-cell line screen; format: cell-based, human
Procedure, shortened: as §1

SF-295 = test: NCI 60-cell line screen; format: cell-based, human
Procedure, shortened: as §1

U251 = test: NCI 60-cell line screen; format: cell-based, human
Procedure, shortened: as §1

HCT-116 = test: NCI 60-cell line screen; format: cell-based, human
CCRF-CEM = test: NCI 60-cell line screen; format: cell-based, human
LOX IMVI = test: NCI 60-cell line screen; format: cell-based, human
SK-MEL-2 = test: NCI 60-cell line screen; format: cell-based, human
Procedure, shortened: as §1

SK-MEL-28 = test: NCI 60-cell line screen; format: cell-based, human
Procedure, shortened: as §1

A549/ATCC = test: NCI 60-cell line screen; format: cell-based, human
NCI-H226 = test: NCI 60-cell line screen; format: cell-based, human
NCI-H23 = test: NCI 60-cell line screen; format: cell-based, human
NCI-H322M = test: NCI 60-cell line screen; format: cell-based, human
NCI/ADR-RES = test: NCI 60-cell line screen; format: cell-based, human
DU-145 = test: NCI 60-cell line screen; format: cell-based, human
786-0 = test: NCI 60-cell line screen; format: cell-based, human
ACHN = test: NCI 60-cell line screen; format: cell-based, human
CAKI-1 = test: NCI 60-cell line screen; format: cell-based, human
SN12C = test: NCI 60-cell line screen; format: cell-based, human
Procedure, shortened: as §1

UO-31 = test: NCI 60-cell line screen; format: cell-based, human
Procedure, shortened: as §1

HL-60(TB) = test: cells; conditions: Homo sapiens

Compound `O=C(CN1CCN(CC(=O)Nc2nc3ccccc3s2)CC1)Nc1ccc([N+](=O)[O-])cc1` [OMS14, N-(benzo[d]thiazol-2-yl)-2-(4-(2-((4-nitrophenyl)amino)-2-oxoethyl)piperazin-1-yl)acetamide] has an IC50 [1] of 22.1 to 61 µM, an inhibition at 10 µM (Fibro cell line; read-out: %inhibition at 10 μM) of 49.4% and an inhibition at 100 µM (Fibro cell line; read-out: %inhibition at 100 μM) of 70.5%. For the same compound, the GI50 (NCI 60 cell line panel; read-out: GI50, range over cell lines) was 0.66 to 3.02 µM, the IC50 (NCI 60 cell line panel; read-out: IC50, range over cell lines) was 0.81 to 9.1 µM and the GI50 (MCF-7; Homo sapiens, MCF7) was 2.8 µM. It also gave an IC50 (MCF-7; Homo sapiens, MCF7) of 4.1 µM, a CC50 (MCF-7; Homo sapiens, MCF7, read-out: LC50) of 61.7 µM and a TGI (MCF-7; MCF-7, breast cancer) of 7.8 µM. It also gave a GI50 (MDA-MB-468; Homo sapiens, MDA-MB-468) of 1.5 µM, an IC50 (MDA-MB-468; Homo sapiens, MDA-MB-468) of 3.2 µM and a CC50 (MDA-MB-468; Homo sapiens, MDA-MB-468, read-out: LC50) of 7.1 µM. For the same compound, the TGI (MDA-MB-468; MDA-MB-468, breast cancer) was 3.2 µM, the GI50 (T-47D; Homo sapiens, T47D) was 2.2 µM and the IC50 (T-47D; Homo sapiens, T47D) was 5.6 µM. For the same compound, the CC50 (T-47D; Homo sapiens, T47D, read-out: LC50) was > 100 µM, the TGI (T-47D; T-47D, breast cancer) was 5.8 µM and the GI50 (SF-268; Homo sapiens, SF-268) was 2.2 µM. It also gave an IC50 (SF-268; Homo sapiens, SF-268) of 4.6 µM, a CC50 (SF-268; Homo sapiens, SF-268, read-out: LC50) of 43.7 µM and a TGI (SF-268; SF-268, CNS cancer) of 7.1 µM. For the same compound, the GI50 (SF-295; Homo sapiens, SF-295) was 2.2 µM, the IC50 (SF-295; Homo sapiens, SF-295) was 3.7 µM and the CC50 (SF-295; Homo sapiens, SF-295, read-out: LC50) was 28.8 µM. It also gave a TGI (SF-295; SF-295, CNS cancer) of 7.1 µM, a GI50 (U251; Homo sapiens, U-251) of 2.6 µM and an IC50 (U251; Homo sapiens, U-251) of 3.5 µM. It also gave a CC50 (U251; Homo sapiens, U-251, read-out: LC50) of 50.1 µM, a TGI (U251; U251, CNS cancer) of 11.0 µM and a TGI (HCT-116; HCT-116, colon cancer) of 10.5 µM. The GI50 (HCT-116; Homo sapiens, HCT-116) was 0.7 µM, the IC50 (HCT-116; Homo sapiens, HCT-116) was 0.8 µM and the CC50 (HCT-116; Homo sapiens, HCT-116, read-out: LC50) was 52.5 µM. The GI50 (CCRF-CEM; Homo sapiens) was 2.5 µM, the IC50 (CCRF-CEM; Homo sapiens) was 4 µM and the CC50 (CCRF-CEM; Homo sapiens, read-out: LC50) was > 100 µM. It also gave a TGI (CCRF-CEM; leukemia) of 17.4 µM, a GI50 (LOX IMVI; Homo sapiens) of 1.6 µM and an IC50 (LOX IMVI; Homo sapiens) of 2.8 µM. It also gave a CC50 (LOX IMVI; Homo sapiens, read-out: LC50) of 6.2 µM, a TGI (LOX IMVI; melanoma) of 3.2 µM and a GI50 (SK-MEL-2; Homo sapiens, SK-MEL-2) of 1.8 µM. It also gave an IC50 (SK-MEL-2; Homo sapiens, SK-MEL-2) of 3.5 µM, a CC50 (SK-MEL-2; Homo sapiens, SK-MEL-2, read-out: LC50) of 6.9 µM and a TGI (SK-MEL-2; SK-MEL-2, melanoma) of 3.5 µM. The GI50 (SK-MEL-28; Homo sapiens, SK-MEL-28) was 2.1 µM, the IC50 (SK-MEL-28; Homo sapiens, SK-MEL-28) was 4 µM and the CC50 (SK-MEL-28; Homo sapiens, SK-MEL-28, read-out: LC50) was 23.4 µM. It also gave a TGI (SK-MEL-28; SK-MEL-28, melanoma) of 6.2 µM, a TGI (A549/ATCC; A549/ATCC, non-small cell lung cancer) of 4.6 µM and a GI50 (A549/ATCC; Homo sapiens, A549) of 1.9 µM. The IC50 (A549/ATCC; Homo sapiens, A549) was 3.2 µM, the CC50 (A549/ATCC; Homo sapiens, A549, read-out: LC50) was > 100 µM and the GI50 (NCI-H226; Homo sapiens, NCI-H226) was 1.4 µM. For the same compound, the IC50 (NCI-H226; Homo sapiens, NCI-H226) was 3.5 µM, the CC50 (NCI-H226; Homo sapiens, NCI-H226, read-out: LC50) was > 100 µM and the TGI (NCI-H226; NCI-H226, non-small cell lung cancer) was 4.2 µM. For the same compound, the GI50 (NCI-H23; Homo sapiens, NCI-H23) was 1.6 µM, the IC50 (NCI-H23; Homo sapiens, NCI-H23) was 3.2 µM and the CC50 (NCI-H23; Homo sapiens, NCI-H23, read-out: LC50) was 8.9 µM. The TGI (NCI-H23; NCI-H23, non-small cell lung cancer) was 3.8 µM, the GI50 (NCI-H322M; Homo sapiens) was 1.9 µM and the IC50 (NCI-H322M; Homo sapiens) was 3.7 µM. The CC50 (NCI-H322M; Homo sapiens, read-out: LC50) was 40.7 µM, the TGI (NCI-H322M; non-small cell lung cancer) was 5.5 µM and the GI50 (NCI/ADR-RES; Homo sapiens) was 1.3 µM. The IC50 (NCI/ADR-RES; Homo sapiens) was 2.4 µM, the CC50 (NCI/ADR-RES; Homo sapiens, read-out: LC50) was 7.8 µM and the TGI (NCI/ADR-RES; ovarian cancer) was 3.2 µM. The TGI (DU-145; DU-145, prostate cancer) was 7.9 µM, the GI50 (DU-145; Homo sapiens, DU-145) was 2.2 µM and the IC50 (DU-145; Homo sapiens, DU-145) was 3.5 µM. For the same compound, the CC50 (DU-145; Homo sapiens, DU-145, read-out: LC50) was 38.9 µM, the TGI (786-0; 786-0, renal cancer) was 11.5 µM and the GI50 (786-0; Homo sapiens, 786-0) was 2.1 µM. It also gave an IC50 (786-0; Homo sapiens, 786-0) of 3.3 µM, a CC50 (786-0; Homo sapiens, 786-0, read-out: LC50) of 43.7 µM and a GI50 (ACHN; Homo sapiens) of 1.1 µM. For the same compound, the IC50 (ACHN; Homo sapiens) was 2.1 µM, the CC50 (ACHN; Homo sapiens, read-out: LC50) was 22.9 µM and the TGI (ACHN; renal cancer) was 4.4 µM. For the same compound, the TGI (CAKI-1; CAKI-1, renal cancer) was 3.6 µM, the GI50 (CAKI-1; Homo sapiens, CAKI-1) was 0.9 µM and the IC50 (CAKI-1; Homo sapiens, CAKI-1) was 2 µM. The CC50 (CAKI-1; Homo sapiens, CAKI-1, read-out: LC50) was 16.2 µM, the GI50 (SN12C; Homo sapiens) was 1.9 µM and the IC50 (SN12C; Homo sapiens) was 3.5 µM. The CC50 (SN12C; Homo sapiens, read-out: LC50) was > 100 µM, the TGI (SN12C; renal cancer) was 5.4 µM and the GI50 (UO-31; Homo sapiens, UO-31) was 1.3 µM. The IC50 (UO-31; Homo sapiens, UO-31) was 2.5 µM, the CC50 (UO-31; Homo sapiens, UO-31, read-out: LC50) was 8.5 µM and the TGI (UO-31; UO-31, renal cancer) was 3.3 µM. It also gave a GI50 (HL-60(TB); HL-60) of 2.5 µM, an IC50 (HL-60(TB); HL-60) of 4.4 µM and a CC50 (HL-60(TB); HL-60, read-out: LC50) of 81.3 µM.
